Most compounds without a hit are left out; they make up all but 1.4% or so of the library.
Dyrk1A ADPGlo – inhibitors of rat Dyrk1A kinase | Q63470 | ADP-Glo luminescence, NFATc1 peptide | inhibition, % at 12.5 µM | actives 0.43% (n = 310,000) | AID 504441; in the data active means inhibition above about 50%;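 further: plate controls were vehicle with enzyme for no effect and no enzyme for full effect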
TbMetRS inhib – blocks T. brucei methionyl-tRNA synthetase activity; actives 0.4% (n = 360,000); inhibition, % at 11.9 µM; purified T. brucei MetRS, ATP depletion, Kinase-Glo luminescence;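 active means inhibition above a per-plate cutoff of the control wells' mean inhibition plus 3 SD, cut at about 5.5% in these data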;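 further: 0% = DMSO wells median and 100% = median of wells with control inhibitor compound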
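Assay system: T. brucei methionyl-tRNA synthetase, purified | Medium: HEPES buffer with MgCl2, KCl, DTT, spermine, BSA, pyrophosphatase | Compound: 11.9 µM single point | Incubation: 15 min enzyme-compound preincubation, 2 h reaction, 10 min detection, 25 °C | Measured by: Kinase-Glo luciferase luminescence reporting remaining unconsumed ATP | Measure: % inhibition normalized to control-well medians | Replication: Singlicate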
PvdQ inh – blocks Pseudomonas aeruginosa PvdQ acylase activity; purified PvdQ acylase, fluorescence plate reader; inhibition, % at 10 µM; actives 0.063% (n = 340,000); in the data active means inhibition above about 30%, passing the limit was not always enough;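 further: 0% = vehicle neutral wells and 100% = reference inhibitor wells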
CAL PDZ FP-1 – human CAL PDZ-peptide interaction inhibition; actives 0.02% (n = 330,000); AID 504414; purified CAL PDZ, TMR-peptide fluorescence polarization, 1 h; inhibition, % at 20 µM; Q9HD26;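 active means highest replicate inhibition of at least 40%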;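 further: plate controls were DMSO neutral control wells for no effect and unlabeled competitor peptide control wells for full effect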
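Test system: tagged CAL PDZ domain / Buffer or medium: sodium phosphate/NaCl buffer pH 7.4 with TCEP, IgG, Thesit / Reagent: TMR-labelled reporter peptide T*-PRC34 bound in PDZ groove / Compound dosing: single point, 20 µM / Schedule: 1 h incubation at room temperature before polarization reading / Technique: fluorescence polarization (mP) / Benchmarks: unlabelled peptide, DMSO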
CDK5 p35 inh – inhibitors of human CDK5/p35 kinase. Q00535+Q15078. Recombinant CDK5/p35, ADP-Glo luminescence, 60 min. inhibition, % at 10 µM. actives 0.01% (n = 330,000). AID 488839;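 active means highest replicate inhibition of at least 50% and at least 75% of replicates reaching 50%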;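 further: plate controls were DMSO neutral control for no effect and GW8510 at 10 µM for full effect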
Target sequence (Q00535 whole entry, looked up): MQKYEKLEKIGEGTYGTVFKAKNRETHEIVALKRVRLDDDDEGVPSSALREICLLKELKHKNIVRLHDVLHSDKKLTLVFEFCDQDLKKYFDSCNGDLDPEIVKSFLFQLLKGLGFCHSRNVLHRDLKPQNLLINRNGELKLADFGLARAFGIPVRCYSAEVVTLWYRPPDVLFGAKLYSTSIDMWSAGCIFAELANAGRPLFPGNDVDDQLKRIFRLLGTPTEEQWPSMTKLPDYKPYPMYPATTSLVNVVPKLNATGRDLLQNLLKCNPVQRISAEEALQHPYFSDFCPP
Target sequence (Q15078 whole entry, looked up): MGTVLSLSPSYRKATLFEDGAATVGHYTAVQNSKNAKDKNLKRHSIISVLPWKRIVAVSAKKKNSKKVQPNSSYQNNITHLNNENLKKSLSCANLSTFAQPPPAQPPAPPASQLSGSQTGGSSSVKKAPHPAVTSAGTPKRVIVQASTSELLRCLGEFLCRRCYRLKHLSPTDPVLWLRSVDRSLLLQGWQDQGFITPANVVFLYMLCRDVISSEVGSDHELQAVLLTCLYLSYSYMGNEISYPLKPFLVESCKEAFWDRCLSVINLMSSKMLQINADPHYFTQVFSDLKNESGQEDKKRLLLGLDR
CAL PDZ FP-2 – inhibitors of human CAL PDZ peptide binding | actives 0.92% (n = 300,000) | inhibition, % at 24.9 µM | Q9HD26 | purified CAL PDZ, TMR-peptide fluorescence polarization, 1 h;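 active means mean inhibition of at least 30% with at least half of replicates also reaching 30%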;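 further: 0% = DMSO neutral control and 100% = excess unlabeled competitor peptide PRC23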
Numbers without * were called inactive; . = no result shown.

SMILES | Dyrk1A ADPGlo | TbMetRS inhib | PvdQ inh | CAL PDZ FP-1 | CDK5 p35 inh | CAL PDZ FP-2
COc1ccc2o/c(=N\O)c(C(=O)Nc3ccc(C)cc3)cc2c1 | 17 | 0 | -23 | 0 | -1 | 80*
N#CCCn1c(SCC(=O)c2c[nH]c3ccccc23)nc2ccccc21 | 0 | 5.8* | -11 | -3 | 0 | -4
CN(C)c1ccc(N=Nc2ccc(S(N)(=O)=O)cc2)cc1 | 1 | 1 | -7 | -1 | 1 | 44*
Cn1cccc1C(C#N)c1ncc(C(F)(F)F)cc1Cl (stereo unspecified) | 0 | 0 | -1 | 0 | -1 | -2
N#Cc1ccc(CSc2nnc(-c3cccc(S(=O)(=O)N4CCCCC4)c3)o2)cc1 | -3 | 0 | -15 | -1 | 1 | 44*
CCc1nc2c(OCCOc3ccc(F)cc3)cccn2c1N(C=O)Cc1ccccc1 | . | 0 | . | . | . | .
COc1cc(CC(=O)NCC(C)(C)N2CCOCC2)cc(OC)c1OC | -9 | -1 | -18 | 0 | 0 | 55*
C[C@@H]1CN([C@@H](C)CO)C(=O)c2cc(Br)cnc2O[C@H]1CN(C)Cc1ccccc1C(=O)O | . | -1 | . | . | . | .
CC1CCC(C(C)C)C(OCC(O)CNC(C)(C)C)C1 (stereo unspecified) | 2 | -1 | -18 | 0 | -1 | 80*
COc1ccccc1CN(C)C(=O)c1cc(-c2cc(OC)c(OC)c(OC)c2)nc2ccccc12 | 4 | 0 | 0 | -2 | -1 | 58*
CCOC(COC(=O)c1ccccc1C(=O)O)c1ccccc1 (stereo unspecified) | . | 0 | . | . | . | .
CC1CCCN(C(=O)COC(=O)/C=C/c2ccc(C(F)(F)F)cc2)C1 (stereo unspecified) | -7 | 0 | -12 | -1 | 1 | 72*
O=C(c1ccc2c(c1)OCO2)C1CCCN(Cc2cc(F)ccc2-n2cccn2)C1 (stereo unspecified) | 3 | 0 | -13 | -1 | -1 | 57*
COc1cccc(-c2cnc3c(NC(C)=O)cc(-c4ccsc4)cn23)c1 | . | 0 | . | . | . | .
O=C1c2ccccc2C(=O)c2c(O)c(O)cc(O)c21 | 24 | -2 | 14 | 1 | 1 | 3
Nc1ccc(S(=O)(=O)c2ccc(N3CCOCC3)c(N)c2)cc1 | . | 0 | . | . | . | .
O=C1CCNc2cc3ccccc3cc21 | 76* | 2 | -1 | 0 | -2 | 8
CCOC(=O)c1ccc(-c2ccc(/C=N/NC(=O)Cc3nnc(N)s3)o2)cc1 | 1 | 0 | 5 | -2 | 0 | -3
CCOC(=O)CC(C#N)c1cn(C)c2ccccc12 (stereo unspecified) | 13 | -1 | 38* | -2 | -1 | -7
O=C(Nc1cccc(S(=O)(=O)N2CCOCC2)c1)c1ccccn1 | . | -1 | -4 | 1 | 1 | 75*
N#CC(c1cccc(Cl)c1)c1ncc(C(F)(F)F)cc1Cl (stereo unspecified) | 2 | -1 | 52* | -2 | -1 | 0
COc1cccc(CN(C)CCCn2cnc(C(=O)Nc3ccc(C)c(C)c3)n2)c1 | 7 | -1 | -15 | -2 | 1 | 0
CCN(CC)CCn1c2c(c(SCC(=O)NCc3ccccc3)nc1=O)CCC2 | . | 0 | -15 | 0 | -2 | 39*
COC(=O)[C@]12CCCCC=C1N(Cc1cccc3ccccc13)C(=O)[C@H](CC(=O)NCCC(C)C)C2 | . | -1 | . | . | . | .
Cc1c(NC2(C#N)CCCC2)c(=O)n(-c2ccccc2)n1C | 1 | 0 | -16 | -1 | 0 | 78*
SMILES | Dyrk1A ADPGlo | TbMetRS inhib | PvdQ inh | CAL PDZ FP-1 | CDK5 p35 inh | CAL PDZ FP-2
COc1ccc([C@H]2N[C@]3(CCCN(Cc4ccc(C)cc4)C3=O)[C@H]3C(=O)N(Cc4ccccc4)C(=O)[C@@H]23)cc1 | . | 1 | . | . | . | .
O=C(c1ccc(NS(=O)(=O)c2cccc(F)c2)cc1)N1CCCCC1 | -8 | -1 | -19 | -2 | -1 | 36*
CCC1(C)NC(=O)N(CC(=O)Nc2sc3c(c2C(=O)OC)CCCCC3)C1=O (stereo unspecified) | 0 | -1 | 14 | -4 | -1 | -4
CCOCCCNC(=O)c1ccc2c(=O)n(Cc3ccc4c(c3)OCO4)c(=S)[nH]c2c1 | 2 | 0 | -18 | 34 | -1 | 37*
COc1cc(/C=N/Nc2nc3ccccc3s2)ccc1OC(=O)c1ccccc1F | 7 | 0 | -7 | -2 | -3 | 72*
Cc1cccc(C)c1-n1nnnc1C1c2ccccc2C(=O)N1CCCN1CCOCC1 (stereo unspecified) | . | 0 | . | . | . | .
O=c1[nH]c2ccccc2nc1-c1nnnn1C1CCCC1 | . | 0 | . | . | . | .
CN(Cc1ccc(Br)cc1)C(=O)CCN1C(=O)c2cccc([N+](=O)[O-])c2C1=O | 2 | 0 | -11 | 1 | 2 | 71*
CC(=O)Nc1ccc(-c2ccnc3c2CC(C)(C(=O)Nc2ccc(Cl)cc2)O3)cc1 (stereo unspecified) | . | 0 | . | . | . | .
CN(CCOc1ccccc1)C(=O)c1cc([N+](=O)[O-])ccc1N1CCOCC1 | -2 | 0 | -2 | -1 | 2 | 33*
CCc1ccccc1NC(=O)c1cnn(-c2ccccc2)c1C | -1 | -1 | -4 | . | 1 | 75*
Cc1ccc(N2CC(C(=O)NCc3ccc4c(c3)OCO4)CC2=O)cc1C (stereo unspecified) | . | 0 | -10 | -1 | -3 | -2
Nc1ccc(Nc2nc(-c3cc4ccccc4oc3=O)cs2)cc1 | 3 | 0 | -1 | 0 | 7 | 48*
Cc1ccccc1-c1cc2nc(NCc3ccc4occc4c3)n(C)c(=O)c2s1 | . | 0 | . | . | . | .
O=C(CSc1nnc(-c2ccc(Cl)cc2Cl)n1C1CCCCC1)N1CCCC1 | 3 | -1 | -3 | -1 | 1 | 53*
CCOC(=O)[C@]12CCCC=C1N(Cc1cccc3ccccc13)C(=O)[C@H](CC(=O)NCCCCc1ccccc1)C2 | . | -1 | . | . | . | .
C[C@@H]1O[C@H](CCc2cccc(Cl)c2)CC2=C1C(=O)OC(C)(C)O2 | . | -1 | . | . | . | .
COC(=O)[C@H]1C[C@H](OC(=O)NCc2ccco2)[C@@]2(O)CN(S(=O)(=O)c3ccc(C)cc3)CC2[C@H]1C(=O)OC (stereo partly specified) | . | -1 | . | . | . | .
C[C@H]1CN([C@@H](C)CO)C(=O)c2cc(Br)cnc2O[C@H]1CN(C)S(=O)(=O)c1ccccc1F | . | -2 | . | . | . | .
O=C(O)Cn1c(-c2ccccc2)cc2ccccc21 | -4 | 0 | -19 | 0 | 0 | 62*
COc1ccccc1-c1ccc2c(c1)C(C)(Cc1ccc(F)c(Cl)c1)C(=O)N2 (stereo unspecified) | . | 0 | . | . | . | .
COc1ccccc1C(=O)Nc1ccc2c(c1)nc(CN1CCCCC1)n2C | -6 | 0 | -16 | -1 | -1 | 71*
CC(C)(C)NC(=O)C[C@H]1C[C@H](C(=O)N2CCOCC2)[C@@]2(C)c3[nH]c4cc(-c5ccco5)ccc4c3CCN2C1=O | 3 | -1 | -11 | 0 | -1 | -4
CCOC(=O)C1=C(C)NC(C)=C(C(=O)OCC)C1C(=O)OCC(=O)NCc1ccccc1 | -3 | 0 | -14 | -1 | 1 | .

Screening data from PubChem BioAssay.
